Source: ChEMBL document CHEMBL1671684, “In vitro resistance profile of the hepatitis C virus NS3/4A protease inhibitor TMC435” (Antimicrob Agents Chemother, 2010)

Test system: Hepatitis C virus
Assay: Antiviral activity against Hepatitis C virus subtype 1b expressing WT NS3 infected in HuH7 cells after 48 hrs by luciferase reporter assay
Format: functional, organism-based, Hepacivirus hominis
Conditions: genotype 1b, Huh-7, 48 h
Procedure, shortened: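 Huh7-lunet cells were electroporated with 10 μg wild-type genotype 1b subgenomic replicon RNA (clone ET; luciferase reporter; E1202G, T1280I, K1846T). They were seeded at 4,000 cells/well over a nine-point compound dilution series. After 48 h at 37°C, 5% CO2, luciferase reagent was added 1:1, followed by 10–20 min in the dark and a luminescence read. EC50 is the median of individual-experiment EC50s.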

SMILES | EC50 [nM]
COc1ccc2c(O[C@@H]3C[C@H]4C(=O)N[C@]5(C(=O)NS(=O)(=O)C6CC6)C[C@H]5/C=C\CCCCN(C)C(=O)[C@@H]4C3)cc(-c3nc(C(C)C)cs3)nc2c1C [SIMEPREVIR] | 11

Test system: Hepatitis C virus
Assay: Antiviral activity against Hepatitis C virus subtype 1b expressing NS3 V36M mutant infected in HuH7 cells after 48 hrs by luciferase reporter assay
Format: functional, organism-based, Hepacivirus hominis
Conditions: genotype 1b, Huh-7, 48 h
Procedure, shortened: (§1)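 Genotype 1b con1 subgenomic bicistronic replicon (clone ET) with luciferase reporter and adaptive mutations E1202G, T1280I, K1846T, carrying site-directed NS3 single or double mutations. 10 μg wild-type or mutant replicon RNA electroporated into Huh7-lunet cells, seeded 4,000 cells/well over a nine-point inhibitor dilution series, 48 h at 37°C, 5% CO2, then luminescence read. EC50 taken as median of individual experiments; fold change relative to parental replicon EC50.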

SMILES | EC50 [nM]
COc1ccc2c(O[C@@H]3C[C@H]4C(=O)N[C@]5(C(=O)NS(=O)(=O)C6CC6)C[C@H]5/C=C\CCCCN(C)C(=O)[C@@H]4C3)cc(-c3nc(C(C)C)cs3)nc2c1C [SIMEPREVIR] | 20

Test system: Hepatitis C virus
Assay: Antiviral activity against Hepatitis C virus subtype 1b expressing NS3 V36A mutant infected in HuH7 cells after 48 hrs by luciferase reporter assay
Format: functional, organism-based, Hepacivirus hominis
Conditions: genotype 1b, Huh-7, 48 h
Procedure, shortened: as §1

SMILES | EC50 [nM]
COc1ccc2c(O[C@@H]3C[C@H]4C(=O)N[C@]5(C(=O)NS(=O)(=O)C6CC6)C[C@H]5/C=C\CCCCN(C)C(=O)[C@@H]4C3)cc(-c3nc(C(C)C)cs3)nc2c1C [SIMEPREVIR] | 34

Test system: Hepatitis C virus
Assay: Antiviral activity against Hepatitis C virus subtype 1b expressing NS3 F43I mutant infected in HuH7 cells after 48 hrs by luciferase reporter assay
Format: functional, organism-based, Hepacivirus hominis
Conditions: genotype 1b, Huh-7, 48 h
Procedure, shortened: as §1

SMILES | EC50 [nM]
COc1ccc2c(O[C@@H]3C[C@H]4C(=O)N[C@]5(C(=O)NS(=O)(=O)C6CC6)C[C@H]5/C=C\CCCCN(C)C(=O)[C@@H]4C3)cc(-c3nc(C(C)C)cs3)nc2c1C [SIMEPREVIR] | 562

Test system: Hepatitis C virus
Assay: Antiviral activity against Hepatitis C virus subtype 1b expressing NS3 F43V mutant infected in HuH7 cells after 48 hrs by luciferase reporter assay
Format: functional, organism-based, Hepacivirus hominis
Conditions: genotype 1b, Huh-7, 48 h
Procedure, shortened: as §1

SMILES | EC50 [nM]
COc1ccc2c(O[C@@H]3C[C@H]4C(=O)N[C@]5(C(=O)NS(=O)(=O)C6CC6)C[C@H]5/C=C\CCCCN(C)C(=O)[C@@H]4C3)cc(-c3nc(C(C)C)cs3)nc2c1C [SIMEPREVIR] | 626

Test system: Hepatitis C virus
Assay: Antiviral activity against Hepatitis C virus subtype 1b expressing NS3 Q80K mutant infected in HuH7 cells after 48 hrs by luciferase reporter assay
Format: functional, organism-based, Hepacivirus hominis
Conditions: genotype 1b, Huh-7, 48 h
Procedure, shortened: as §1

SMILES | EC50 [nM]
COc1ccc2c(O[C@@H]3C[C@H]4C(=O)N[C@]5(C(=O)NS(=O)(=O)C6CC6)C[C@H]5/C=C\CCCCN(C)C(=O)[C@@H]4C3)cc(-c3nc(C(C)C)cs3)nc2c1C [SIMEPREVIR] | 62

Test system: Hepatitis C virus
Assay: Antiviral activity against Hepatitis C virus subtype 1b expressing NS3 R109K mutant infected in HuH7 cells after 48 hrs by luciferase reporter assay
Format: functional, organism-based, Hepacivirus hominis
Conditions: genotype 1b, Huh-7, 48 h
Procedure, shortened: as §1

SMILES | EC50 [nM]
COc1ccc2c(O[C@@H]3C[C@H]4C(=O)N[C@]5(C(=O)NS(=O)(=O)C6CC6)C[C@H]5/C=C\CCCCN(C)C(=O)[C@@H]4C3)cc(-c3nc(C(C)C)cs3)nc2c1C [SIMEPREVIR] | 11

Test system: Hepatitis C virus
Assay: Antiviral activity against Hepatitis C virus subtype 1b expressing NS3 R155M mutant infected in HuH7 cells after 48 hrs by luciferase reporter assay
Format: functional, organism-based, Hepacivirus hominis
Conditions: genotype 1b, Huh-7, 48 h
Procedure, shortened: as §1

SMILES | EC50 [nM]
COc1ccc2c(O[C@@H]3C[C@H]4C(=O)N[C@]5(C(=O)NS(=O)(=O)C6CC6)C[C@H]5/C=C\CCCCN(C)C(=O)[C@@H]4C3)cc(-c3nc(C(C)C)cs3)nc2c1C [SIMEPREVIR] | 3.5

Test system: Hepatitis C virus
Assay: Antiviral activity against Hepatitis C virus subtype 1b expressing NS3 R155K mutant infected in HuH7 cells after 48 hrs by luciferase reporter assay
Format: functional, organism-based, Hepacivirus hominis
Conditions: genotype 1b, Huh-7, 48 h
Procedure, shortened: as §1

SMILES | EC50 [nM]
COc1ccc2c(O[C@@H]3C[C@H]4C(=O)N[C@]5(C(=O)NS(=O)(=O)C6CC6)C[C@H]5/C=C\CCCCN(C)C(=O)[C@@H]4C3)cc(-c3nc(C(C)C)cs3)nc2c1C [SIMEPREVIR] | 260

Test system: Hepatitis C virus
Assay: Antiviral activity against Hepatitis C virus subtype 1b expressing NS3 A156S mutant infected in HuH7 cells after 48 hrs by luciferase reporter assay
Format: functional, organism-based, Hepacivirus hominis
Conditions: genotype 1b, Huh-7, 48 h
Procedure, shortened: as §1

SMILES | EC50 [nM]
COc1ccc2c(O[C@@H]3C[C@H]4C(=O)N[C@]5(C(=O)NS(=O)(=O)C6CC6)C[C@H]5/C=C\CCCCN(C)C(=O)[C@@H]4C3)cc(-c3nc(C(C)C)cs3)nc2c1C [SIMEPREVIR] | 3

Test system: Hepatitis C virus
Assay: Antiviral activity against Hepatitis C virus subtype 1b expressing NS3 A156G mutant infected in HuH7 cells after 48 hrs by luciferase reporter assay
Format: functional, organism-based, Hepacivirus hominis
Conditions: genotype 1b, Huh-7, 48 h
Procedure, shortened: as §1

SMILES | EC50 [nM]
COc1ccc2c(O[C@@H]3C[C@H]4C(=O)N[C@]5(C(=O)NS(=O)(=O)C6CC6)C[C@H]5/C=C\CCCCN(C)C(=O)[C@@H]4C3)cc(-c3nc(C(C)C)cs3)nc2c1C [SIMEPREVIR] | 206

Test system: Hepatitis C virus
Assay: Antiviral activity against Hepatitis C virus subtype 1b expressing NS3 A156T mutant infected in HuH7 cells after 48 hrs by luciferase reporter assay
Format: functional, organism-based, Hepacivirus hominis
Conditions: genotype 1b, Huh-7, 48 h
Procedure, shortened: as §1

SMILES | EC50 [nM]
COc1ccc2c(O[C@@H]3C[C@H]4C(=O)N[C@]5(C(=O)NS(=O)(=O)C6CC6)C[C@H]5/C=C\CCCCN(C)C(=O)[C@@H]4C3)cc(-c3nc(C(C)C)cs3)nc2c1C [SIMEPREVIR] | 377

Test system: Hepatitis C virus
Assay: Antiviral activity against Hepatitis C virus subtype 1b expressing NS3 D168G mutant infected in HuH7 cells after 48 hrs by luciferase reporter assay
Format: functional, organism-based, Hepacivirus hominis
Conditions: genotype 1b, Huh-7, 48 h
Procedure, shortened: as §1

SMILES | EC50 [nM]
COc1ccc2c(O[C@@H]3C[C@H]4C(=O)N[C@]5(C(=O)NS(=O)(=O)C6CC6)C[C@H]5/C=C\CCCCN(C)C(=O)[C@@H]4C3)cc(-c3nc(C(C)C)cs3)nc2c1C [SIMEPREVIR] | 42

Test system: Hepatitis C virus
Assay: Antiviral activity against Hepatitis C virus subtype 1b expressing NS3 D168T mutant infected in HuH7 cells after 48 hrs by luciferase reporter assay
Format: functional, organism-based, Hepacivirus hominis
Conditions: genotype 1b, Huh-7, 48 h
Procedure, shortened: as §1

SMILES | EC50 [nM]
COc1ccc2c(O[C@@H]3C[C@H]4C(=O)N[C@]5(C(=O)NS(=O)(=O)C6CC6)C[C@H]5/C=C\CCCCN(C)C(=O)[C@@H]4C3)cc(-c3nc(C(C)C)cs3)nc2c1C [SIMEPREVIR] | 4090

Test system: Hepatitis C virus
Assay: Antiviral activity against Hepatitis C virus subtype 1b expressing NS3 D168V mutant infected in HuH7 cells after 48 hrs by luciferase reporter assay
Format: functional, organism-based, Hepacivirus hominis
Conditions: genotype 1b, Huh-7, 48 h
Procedure, shortened: as §1

SMILES | EC50 [nM]
COc1ccc2c(O[C@@H]3C[C@H]4C(=O)N[C@]5(C(=O)NS(=O)(=O)C6CC6)C[C@H]5/C=C\CCCCN(C)C(=O)[C@@H]4C3)cc(-c3nc(C(C)C)cs3)nc2c1C [SIMEPREVIR] | 17900
